In ChEMBL document CHEMBL1208768, “Synthesis, selective anti-Helicobacter pylori activity, and cytotoxicity of novel N-substituted-2-oxo-2H-1-benzopyran-3-carboxamides” (Bioorg Med Chem Lett, 2010):
Converted amounts (≈) assume the structure as drawn. The source made the active and inactive calls. The rule behind the calls is not given here.

Columns and labels:
Candida albicans = test: Antifungal activity against Candida albicans after 24 hrs by broth microdilution method; type: functional
Method in brief: (§1)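 Candida isolates from respiratory-tract specimens, tested by NCCLS broth microdilution in Sabouraud dextrose broth. Serial compound dilutions inoculated to 10³/mL, with fungus-only and medium-only controls. Incubated 24 h at 37 °C. MIC was the lowest concentration with complete visible growth inhibition.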

Helicobacter pylori [1] = test: Antibacterial activity against metronidazole-resistant Helicobacter pylori isolate 18 after 72 hrs by agar dilution method; type: functional; details: isolate 18, 72 h
Method in brief: (§2)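 H. pylori clinical isolates (ATCC 43504 control each session) stored at -80 °C and subcultured twice on Columbia agar with 10% horse serum and 0.25% yeast extract. Suspensions of 0.5 McFarland were spotted by Steer's replicator at about 5 × 10⁵ CFU/spot onto agar with twofold compound dilutions. Plates were incubated 72 h at 37 °C in 10% CO₂. MIC was the lowest concentration without visible growth.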

Helicobacter pylori [2] = test: Antibacterial activity against metronidazole-resistant Helicobacter pylori isolate 20 after 72 hrs by agar dilution method; type: functional; details: isolate 20, 72 h; method in brief: as §2
Enterobacter = test: Antibacterial activity against Enterobacter after 18 to 22 hrs by broth microdilution method; type: functional
Method in brief: (§3)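 Clinical respiratory-tract isolates from patients, subcultured for purity and identified conventionally. Broth microdilution per NCCLS in Mueller–Hinton II broth; each plate had growth controls (bacteria, no compound) and medium-only controls. Incubation 18–22 h at 35 °C. MIC taken as the lowest concentration giving complete growth inhibition by unaided eye.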

Staphylococcus aureus = test: Antibacterial activity against Staphylococcus aureus after 18 to 22 hrs by broth microdilution method; type: functional; method in brief: as §3
Helicobacter pylori [3] = test: Antibacterial activity against metronidazole-resistant Helicobacter pylori NCTC 11637 after 72 hrs by agar dilution method; type: functional; details: NCTC 11637, 72 h; method in brief: as §2
Helicobacter pylori [4] = test: Antibacterial activity against metronidazole-resistant Helicobacter pylori isolate 8 after 72 hrs by agar dilution method; type: functional; details: isolate 8, 72 h; method in brief: as §2
[5] = Cytotoxicity against human EAhy926 cells assessed as cell survival at 0.05 ug/mL after 24 hrs by trypan blue exclusion assay; type: cell-based, EA.hy 926; details: read-out: Survival
Method in brief: (§4)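 EAhy cells in DMEM (high glucose) with 10% FBS, at 1 × 10⁵/mL in exponential growth and 60–70% confluent, were exposed 24 h at 37 °C to compounds from DMSO stocks (final DMSO ≤0.5%). Controls were cells alone or with DMSO, and 1 mM sodium nitroprusside as positive control. Cells were scraped, mixed 1:1 with 0.4% Trypan blue and counted on a hemocytometer by two operators. Result given as % viable cells.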

Pichia kudriavzevii = test: Antifungal activity against Candida krusei after 24 hrs by broth microdilution method; type: functional; method in brief: as §1
[6] = Cytotoxicity against human EAhy926 cells assessed as cell survival at 50 ug/mL after 24 hrs by trypan blue exclusion assay; type: cell-based, EA.hy 926; details: read-out: Survival; method in brief: as §4
Enterococcus faecalis = test: Antibacterial activity against Streptococcus faecalis after 18 to 22 hrs by broth microdilution method; type: functional; method in brief: as §3
AGS [7] = test: Antiinflammatory activity in human AGS cells assessed as inhibition of IL-8 production at 0.5 ug/mL after 24 hrs; type: functional, cell-based
Method in brief: (§5)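 AGS gastric adenocarcinoma cells were grown in F-12K with 10% FBS. They were seeded at 1 × 10⁵/mL for 24 h, preincubated 1 h with compound at 5 or 0.5 µg/mL, then exposed to H. pylori.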

[8] = test system: Staphylococcus epidermidis; test: Antibacterial activity against Staphylococcus epidermidis after 18 to 22 hrs by broth microdilution method; type: functional; method in brief: as §3
Helicobacter pylori [9] = test: Antibacterial activity against metronidazole-resistant Helicobacter pylori isolate 1 after 72 hrs by agar dilution method; type: functional; details: isolate 1, 72 h; method in brief: as §2
[10] = Cytotoxicity against human EAhy926 cells assessed as cell survival at 5 ug/mL after 24 hrs by trypan blue exclusion assay; type: cell-based, EA.hy 926; details: read-out: Survival; method in brief: as §4
[11] = Cytotoxicity against human EAhy926 cells assessed as cell survival at 5 ug/mL after 24 hrs by MTT assay; type: cell-based, EA.hy 926; details: read-out: Survival
Klebsiella aerogenes = test: Antibacterial activity against Enterobacter aerogenes after 18 to 22 hrs by broth microdilution method; type: functional; method in brief: as §3
Klebsiella pneumoniae = test: Antibacterial activity against Klebsiella pneumoniae after 18 to 22 hrs by broth microdilution method; type: functional; method in brief: as §3
[12] = test system: Staphylococcus haemolyticus; test: Antibacterial activity against Staphylococcus haemolyticus after 18 to 22 hrs by broth microdilution method; type: functional; method in brief: as §3
Proteus vulgaris = test: Antibacterial activity against Proteus vulgaris after 18 to 22 hrs by broth microdilution method; type: functional; method in brief: as §3
[Candida] sake = Antifungal activity against Candida sake after 24 hrs by broth microdilution method; type: functional; details: Fermentozyma sake; method in brief: as §1
Klebsiella oxytoca = test: Antibacterial activity against Klebsiella oxytoca after 18 to 22 hrs by broth microdilution method; type: functional; method in brief: as §3
Staphylococcus hominis = test: Antibacterial activity against Staphylococcus hominis after 18 to 22 hrs by broth microdilution method; type: functional; method in brief: as §3
Citrobacter freundii = test: Antibacterial activity against Citrobacter freundii after 18 to 22 hrs by broth microdilution method; type: functional; method in brief: as §3
AGS [13] = test: Antiinflammatory activity in human AGS cells assessed as inhibition of IL-8 production at 5 ug/mL after 24 hrs; type: functional, cell-based; method in brief: as §5
Helicobacter pylori [14] = test: Antibacterial activity against Helicobacter pylori ATCC 43504 clinical isolates after 72 hrs by agar dilution method; type: functional; details: ATCC 43504, 72 h
Method in brief: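 Agar dilution per NCCLS. Twenty clinical strains from duodenal ulcer or gastritis patients, with ATCC 43504 as control in each session, were subcultured twice on Columbia agar plus 10% horse serum and 0.25% yeast extract (72 h, 37 °C, 10% CO₂). Inoculum of 0.5 McFarland in Wilkins Chalgren broth, about 5 × 10⁵ CFU/spot by Steer's replicator. Plates held twofold compound dilutions down to 0.0039 µg/mL and were incubated 72 h at 37 °C, 10% CO₂. MIC was the lowest concentration inhibiting visible growth.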

Escherichia coli = test: Antibacterial activity against Escherichia coli after 18 to 22 hrs by broth microdilution method; type: functional; method in brief: as §3
[15] = Cytotoxicity against human EAhy926 cells assessed as cell survival at 0.5 ug/mL after 24 hrs by MTT assay; type: cell-based, EA.hy 926; details: read-out: Survival
[16] = Cytotoxicity against human EAhy926 cells assessed as cell survival at 0.5 ug/mL after 24 hrs by trypan blue exclusion assay; type: cell-based, EA.hy 926; details: read-out: Survival; method in brief: as §4
AGS (Homo sapiens) = test: Cytotoxicity against human AGS cells assessed as cell survival at 50 ug/mL after 24 hrs by MTT assay

SMILES	MIC (Candida albicans)	MIC (Helicobacter pylori [1])	MIC (Helicobacter pylori [2])	MIC (Enterobacter)	MIC (Staphylococcus aureus)	MIC (Helicobacter pylori [3])	MIC (Helicobacter pylori [4])	MIC (Pichia kudriavzevii)	MIC (Enterococcus faecalis)	inhibition (AGS [7])	MIC [8]	MIC (Helicobacter pylori [9])	MIC (Klebsiella aerogenes)	MIC (Klebsiella pneumoniae)	MIC [12]	MIC (Proteus vulgaris)	MIC ([Candida] sake)	MIC (Klebsiella oxytoca)	MIC (Staphylococcus hominis)	MIC (Citrobacter freundii)	further results
COc1ccc2oc(=O)c(C(=O)Nc3ccc(C(=O)O)cc3)cc2c1	> 128 mg/L	4 mg/L (≈ 11.8 µM)	4 mg/L (≈ 11.8 µM)	> 128 mg/L	> 128 mg/L	4 mg/L (≈ 11.8 µM)	4 mg/L (≈ 11.8 µM)	> 128 mg/L	> 128 mg/L	inactive	> 128 mg/L	8 mg/L (≈ 23.6 µM)	> 128 mg/L	> 128 mg/L	> 128 mg/L	> 128 mg/L	> 128 mg/L	> 128 mg/L	> 128 mg/L	> 128 mg/L	viability at 24 h, 0.05 ug/mL [5]: 85%; viability at 24 h, 50 ug/mL [6]: 62%; viability at 24 h, 5 ug/mL [10]: 69%; viability at 24 h, 5 ug/mL [11]: 99%; inhibition (AGS [13]): inactive; MIC50 (Helicobacter pylori [14]): 4 mg/L (≈ 11.8 µM); MIC90 (Helicobacter pylori [14]): 8 mg/L (≈ 23.6 µM); MIC (Escherichia coli): > 128 mg/L; viability at 24 h, 0.5 ug/mL [15]: 99%
O=C(O)c1ccc(NC(=O)c2cc3ccc(O)cc3oc2=O)cc1	> 128 mg/L	8 mg/L (≈ 24.6 µM)	8 mg/L (≈ 24.6 µM)	> 128 mg/L	> 128 mg/L	8 mg/L (≈ 24.6 µM)	4 mg/L (≈ 12.3 µM)	> 128 mg/L	> 128 mg/L	inactive	> 128 mg/L	8 mg/L (≈ 24.6 µM)	> 128 mg/L	> 128 mg/L	> 128 mg/L	> 128 mg/L	> 128 mg/L	> 128 mg/L	> 128 mg/L	> 128 mg/L	viability at 24 h, 0.05 ug/mL [5]: 98%; viability at 24 h, 50 ug/mL [6]: 82%; viability at 24 h, 5 ug/mL [10]: 92%; viability at 24 h, 0.5 ug/mL [16]: 93%; viability at 24 h, 5 ug/mL [11]: 99%; viability at 24 h, 50 ug/mL (AGS (Homo sapiens)): 77%; inhibition (AGS [13]): inactive; MIC50 (Helicobacter pylori [14]): 8 mg/L (≈ 24.6 µM); MIC90 (Helicobacter pylori [14]): 16 mg/L (≈ 49.2 µM); MIC (Escherichia coli): > 128 mg/L; viability at 24 h, 0.5 ug/mL [15]: 99%
CCOC(=O)c1ccc(NC(=O)c2cc3cc(OC)ccc3oc2=O)cc1	> 128 mg/L	4 mg/L (≈ 10.9 µM)	4 mg/L (≈ 10.9 µM)	> 128 mg/L	> 128 mg/L	4 mg/L (≈ 10.9 µM)	4 mg/L (≈ 10.9 µM)	> 128 mg/L	> 128 mg/L	inactive	> 128 mg/L	8 mg/L (≈ 21.8 µM)	> 128 mg/L	> 128 mg/L	> 128 mg/L	> 128 mg/L	> 128 mg/L	> 128 mg/L	> 128 mg/L	> 128 mg/L	viability at 24 h, 0.05 ug/mL [5]: 72%; viability at 24 h, 50 ug/mL [6]: 36%; viability at 24 h, 5 ug/mL [10]: 42%; viability at 24 h, 0.5 ug/mL [16]: 67%; viability at 24 h, 5 ug/mL [11]: 58%; viability at 24 h, 50 ug/mL (AGS (Homo sapiens)): 41%; inhibition (AGS [13]): inactive; MIC50 (Helicobacter pylori [14]): 4 mg/L (≈ 10.9 µM); MIC90 (Helicobacter pylori [14]): 8 mg/L (≈ 21.8 µM); MIC (Escherichia coli): > 128 mg/L; viability at 24 h, 0.5 ug/mL [15]: 98%
CCOC(=O)c1ccc(NC(=O)c2cc3cccc(O)c3oc2=O)cc1	> 128 mg/L	> 128 mg/L	> 128 mg/L	> 128 mg/L	> 128 mg/L	> 128 mg/L	> 128 mg/L	> 128 mg/L	> 128 mg/L	inactive	> 128 mg/L	> 128 mg/L	> 128 mg/L	> 128 mg/L	> 128 mg/L	> 128 mg/L	> 128 mg/L	> 128 mg/L	> 128 mg/L	> 128 mg/L	inhibition (AGS [13]): inactive; MIC50 (Helicobacter pylori [14]): > 128 mg/L; MIC90 (Helicobacter pylori [14]): > 128 mg/L; MIC (Escherichia coli): > 128 mg/L
O=C(O)c1ccc(NC(=O)c2cc3cc(Br)cc(Br)c3oc2=O)cc1	> 128 mg/L	16 mg/L (≈ 34.3 µM)	16 mg/L (≈ 34.3 µM)	> 128 mg/L	> 128 mg/L	16 mg/L (≈ 34.3 µM)	16 mg/L (≈ 34.3 µM)	> 128 mg/L	> 128 mg/L	inactive	> 128 mg/L	16 mg/L (≈ 34.3 µM)	> 128 mg/L	> 128 mg/L	> 128 mg/L	> 128 mg/L	> 128 mg/L	> 128 mg/L	> 128 mg/L	> 128 mg/L	inhibition (AGS [13]): inactive; MIC50 (Helicobacter pylori [14]): 16 mg/L (≈ 34.3 µM); MIC90 (Helicobacter pylori [14]): 16 mg/L (≈ 34.3 µM); MIC (Escherichia coli): > 128 mg/L
CCOC(=O)N1CCC(NC(=O)c2cc3ccccc3oc2=O)CC1	> 128 mg/L	128 mg/L (≈ 372 µM)	> 128 mg/L	> 128 mg/L	> 128 mg/L	> 128 mg/L	> 128 mg/L	> 128 mg/L	> 128 mg/L	inactive	> 128 mg/L	128 mg/L (≈ 372 µM)	> 128 mg/L	> 128 mg/L	> 128 mg/L	> 128 mg/L	> 128 mg/L	> 128 mg/L	> 128 mg/L	> 128 mg/L	inhibition (AGS [13]): inactive; MIC50 (Helicobacter pylori [14]): > 128 mg/L; MIC90 (Helicobacter pylori [14]): > 128 mg/L; MIC (Escherichia coli): > 128 mg/L
